Data taken from ChEMBL document CHEMBL1145335, “Nonpeptide inhibitors of measles virus entry” (J Med Chem, 2006).
Activity calls are given as the source filed them. No cut-off for these calls is given here.

Legend:
[1] = test system: Measles morbillivirus; assay: Antiviral activity against wild type Measles virus Edmonston in Vero-CD150w cells by cytopathicity assay; assay type: functional, organism-based
In short: (§1)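 Cells infected with MV Edmonston at MOI 0.2 pfu/cell in the presence of 2-fold compound dilutions, starting at 75–300 µM and ending at 0.3–1.2 µM. Two to four replicates per concentration; DMSO ≤0.1% with matched DMSO controls. Virus-induced cytopathicity was read at 96 h post-infection by nonradioactive proliferation assay. IC50 was taken from dose-response curves of replicate averages.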

[2] = test system: Vero; assay: Cytotoxicity against Vero-CD150w cells; assay type: functional; conditions: Chlorocebus sabaeus
In short: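 Uninfected cells were exposed to 2-fold compound dilutions from 600 µM down to 2.3 µM for 36 to 40 h. Remaining proliferation was then measured over 1 h by nonradioactive proliferation assay. CC50 comes from two independent replicates.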

[3] = test system: Measles morbillivirus; assay: Antiviral activity against Measles virus variant in Vero-CD150w cells by cytopathicity assay; assay type: functional, organism-based
In short: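 MV variant carrying an F-protein point mutation at position 462. Cells infected at MOI 0.2 pfu/cell with 2-fold compound dilutions starting at 75–300 µM, in 2–4 replicates, with DMSO at most 0.1% and DMSO-matched controls. Cytopathicity quantified at 96 h post-infection by a nonradioactive proliferation assay. IC50 taken from dose-response curves of replicate averages.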

[4] = test system: Vero; assay: Selectivity index, CC50 for Vero-CD150w cells/IC50 for Measles virus Edmonston; assay type: functional
In short: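 Ratio of CC50 to IC50. CC50: 2-fold dilutions from 600 µM, 36–40 h exposure, proliferation read-out, two independent replicates. IC50: suppression of cytopathicity at MOI 0.2 pfu/cell, 96 h, proliferation read-out, from dose-response curves of replicate averages.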

[5] = test system: Measles morbillivirus; assay: Antiviral activity against wild type Measles virus Edmonston in Vero-CD150w cells upto 100 uM by cytopathicity assay; assay type: functional, organism-based; in short: as §1
[6] = test system: Measles morbillivirus; assay: Antiviral activity against wild type Measles virus Edmonston in Vero-CD150w cells at >75 uM by cytopathicity assay; assay type: functional, organism-based; in short: as §1
[7] = Measles morbillivirus, Edmonston, Vero-CD150w, read-out: IC50

Row | Compound | IC50 [1, 7] [µM] | IC50 ([1]; vero-cd150w) | CC50 [2] [µM] | IC50 [3] [µM] | Selectivity index [4] | Activity [5] | Activity [6]
1 | O=C(Cc1ccccc1)Nc1cc([N+](=O)[O-])cc([N+](=O)[O-])c1 | 30 | – | > 600 | > 150 | >20 | – | –
2 | O=C(Cc1ccccc1)Nc1ccccc1O | 13 | – | 525 | > 150 | 40 | – | –
3 | Nc1ccc2oc(Cc3ccccc3)nc2c1 | 55 | – | > 600 | > 150 | >10 | – | –
4 | O=C(Cc1ccncc1)Nc1cccc([N+](=O)[O-])c1 | > 75 | – | – | – | – | – | –
5 | NC(=O)c1ccc([N+](=O)[O-])cc1NC(=O)Cc1ccccc1 | 3 | – | 325 | > 150 | 108 | – | –
6 | Nc1ccc(CO)c(NC(=O)Cc2ccccc2)c1 | – | – | – | – | – | inactive | –
7 | O=C(Cc1ccccn1)Nc1cccc([N+](=O)[O-])c1 | > 75 | – | – | – | – | – | –
8 | COC(=O)c1cc(NC(=O)Cc2ccccc2)cc([N+](=O)[O-])c1 | 4 | – | 440 | > 150 | 110 | – | –
9 | O=C(Cc1cccc(F)c1)Nc1cccc([N+](=O)[O-])c1 | 47 | – | – | – | – | – | –
10 | Nc1cc(NC(=O)Cc2ccccc2)cc([N+](=O)[O-])c1 | 11 | – | > 600 | > 150 | >55 | – | –
11 | N#Cc1cccc(NC(=O)Cc2ccccc2)c1 | 6.5 | – | > 600 | > 150 | >92 | – | –
12 | O=C(Cc1cccc(I)c1)Nc1cccc([N+](=O)[O-])c1 | > 300 | – | – | – | – | – | –
13 | Nc1cccc(NC(=O)Cc2ccccc2)c1 | 19 | – | > 600 | > 150 | >32 | – | –
14 | NC(=O)c1cc(NC(=O)Cc2ccccc2)cc([N+](=O)[O-])c1 | 3.7 | – | 170 | > 75 | 46 | – | –
15 | COc1ccc(CC(=O)Nc2cc([N+](=O)[O-])ccc2O)cc1 | > 100 | – | 600 | – | <6 | – | –
16 | O=C(Cc1ccccc1)Nc1cc(NO)cc([N+](=O)[O-])c1 | 6 | – | 325 | > 75 | 54 | – | –
17 | O=C(Cc1ccccc1)Nc1cc(C(=O)O)cc([N+](=O)[O-])c1 | 5 | – | > 600 | > 150 | >120 | – | –
18 | O=C(Cc1ccccc1F)Nc1cccc([N+](=O)[O-])c1 | – | – | – | – | – | – | inactive
19 | O=C(Cc1cccnc1)Nc1cccc([N+](=O)[O-])c1 | > 75 | – | – | – | – | – | –
20 | O=C(Cc1ccccc1)Nc1cc([N+](=O)[O-])ccc1OC(=O)Cc1ccccc1 | 68 | – | 75 | – | 1 | – | –
21 | O=C(Cc1ccc(I)cc1)Nc1cccc([N+](=O)[O-])c1 | > 75 | – | – | – | – | – | –
22 | Nc1cc(CO)cc(NC(=O)Cc2ccccc2)c1 | – | – | – | – | – | inactive | –
23 | O=C(Cc1ccccc1)Nc1cc(CO)cc([N+](=O)[O-])c1 | 6 | – | > 600 | > 150 | >100 | – | –
24 | O=C(Cc1ccccc1I)Nc1cccc([N+](=O)[O-])c1 | > 300 | – | – | – | – | – | –
25 | O=C(Cc1ccc(F)cc1)Nc1cccc([N+](=O)[O-])c1 | 9 | – | – | – | – | – | –

Now from value to compound, other results behind:

Row | IC50 [1, 7] [µM] | IC50 ([1]; vero-cd150w) | Compound | CC50 [2] [µM] | IC50 [3] [µM] | Selectivity index [4] | Activity [5] | Activity [6]
26 | > 100 | – | O=C(Cc1ccccc1)Nc1cc(C(F)(F)F)ccc1O | > 600 | – | – | – | –
27 | > 300 | – | O=[N+]([O-])c1ccc(O)c(NS(=O)(=O)Cc2ccccc2)c1 | – | – | – | – | –
28 | 66 | – | COC(=O)c1ccc(O)c(NC(=O)Cc2ccccc2)c1 | > 600 | – | >9 | – | –
29 | – | Not Active | Nc1ccc(NC(=O)COc2ccccc2)c(O)c1 | – | – | – | – | –
30 | > 100 | – | O=C(Cc1ccccc1)Nc1ccccc1[N+](=O)[O-] | > 600 | – | – | – | –
31 | 23 | – | Nc1cc(C(=O)NCc2ccccc2)cc([N+](=O)[O-])c1 | – | – | – | – | –
32 | > 100 | – | O=C(COc1ccccc1)Nc1cc([N+](=O)[O-])ccc1O | 600 | – | <6 | – | –
33 | 8.5 | – | O=C(Cc1ccccc1)Nc1cccc([N+](=O)[O-])c1 | > 600 | – | >71 | – | –
34 | > 100 | – | Nc1cc(N)cc(NC(=O)Cc2ccccc2)c1 | – | – | – | – | –
35 | 47 | – | O=C(Cc1ccccc1)Nc1cc([N+](=O)[O-])ccc1O | 450 | – | 10 | – | –
36 | 127 | – | NC(=O)c1ccc(O)c(NC(=O)Cc2ccccc2)c1 | > 600 | – | >5 | – | –
37 | 55 | – | Nc1cc(NC(=O)Cc2ccccc2)cc(C(=O)O)c1 | > 600 | – | >11 | – | –
38 | 75 | – | Nc1ccc(NC(=O)Cc2ccccc2)c(O)c1 | > 600 | – | >8 | – | –
39 | 135 | – | Nc1ccc(NC(=O)Cc2ccccc2)cc1 | > 600 | – | >4 | – | –
40 | 16 | – | O=C(Cc1ccccc1)Nc1ccc([N+](=O)[O-])cc1 | 550 | – | 34 | – | –
41 | > 100 | – | COc1cccc(CC(=O)Nc2cc([N+](=O)[O-])ccc2O)c1 | > 600 | – | – | – | –
42 | 25 | – | O=C(Cc1ccccc1)Nc1cccc(O)c1 | > 600 | – | >24 | – | –
43 | 63 | – | O=C(Cc1ccccc1)Nc1ccc(O)c([N+](=O)[O-])c1 | > 600 | – | >10 | – | –
44 | > 100 | – | O=C(COc1ccccc1)Nc1ccc([N+](=O)[O-])cc1O | > 600 | – | – | – | –
45 | 18 | – | NC(=O)c1cc(N)cc(NC(=O)Cc2ccccc2)c1 | > 600 | – | >33 | – | –
46 | 109 | – | O=C(Cc1ccccc1)Nc1ccc(F)cn1 | > 600 | – | >6 | – | –
47 | > 100 | – | O=C(Cc1ccccc1)Nc1ccc(F)c([N+](=O)[O-])c1 | 450 | – | <5 | – | –
48 | 60 | – | O=C(Cc1ccccc1)Nc1ccccc1C(=O)O | > 600 | – | >10 | – | –
